# Source: PubChem BioAssay (Broad Institute)
# Shown are actives, neighbours in structure and some others; about 4% of the full set was active somewhere.
# E-sel inducer = E-selectin induction in HUVECs, primary screen, imaging, HUVEC, immunofluorescence imaging, single point; P16581; normalized: neutral wells 0, TNF-alpha wells 100; activation, % at 7.58 µM; 260,000 compounds, 0.37% hits;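 active means mean E-selectin-positive cell signal at least 10% of the positive control, reached in at least 60% of replicates, without over 20% cell loss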
#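 System: HUVEC / Compound: single concentration / Signal: immunofluorescence imaging / Read-out: percent E-selectin-positive cells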
# FGF22 binding = binders of human FGF22 protein, primary screen, FGF22 synaptogenesis inhibitor project, biophysical, thermal shift, single point; Fibroblast growth factor 22 (Homo sapiens), Q9HCT0; recombinant FGF22 thermal shift, SYPRO orange fluorescence; percent of sucrose octasulfate shift, DMSO zero; activity (Tm shift, normalised), % at 9.99 µM; 340,000 compounds, 1.5% hits; AID 651658, 2012;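 active means mean Tm shift, scaled 0 neutral to 100 positive control, at about 1.3% or above, every replicate too, limit read from the data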
# Target sequence (Q9HCT0 whole entry, looked up): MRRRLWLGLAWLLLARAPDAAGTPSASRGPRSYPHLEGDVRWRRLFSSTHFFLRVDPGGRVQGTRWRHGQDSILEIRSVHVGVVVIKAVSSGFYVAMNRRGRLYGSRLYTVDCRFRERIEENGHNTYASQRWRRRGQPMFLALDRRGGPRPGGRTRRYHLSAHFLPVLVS
# Ecoli rRNA inh = reduced GFP signal of wild-type E. coli, primary screen, bacterial rRNA inhibitor project, GFP/RFP fluorescence, OD600, single point; E. coli WT GFP vs humanized-ribosome RFP mutants, 24 h; stronger effect = lower value; DMSO median 0, no signal -100; 350,000 compounds, 1.6% hits; AID 720706, 2013; GFP signal change (wild-type ribosome), % (concentration not given with the values);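 active means significant combined selectivity score with lowered wild-type GFP, culture density cut under 30%, mutant RFP and density less affected; inactive means any of these conditions unmet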
# C2C12 statin = suppressors of statin myotoxicity in C2C12 myotubes, primary screen, cell-based, single point, plate reader | C2C12 myotubes + simvastatin, ATP luminescence, 48 h; scaled: DMSO 0, geranylgeraniol control 100 | rescue of ATP level, % at 7.49 µM | 330,000 compounds, 0.78% hits | AID 602340, 2012;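 active means mean ATP rescue above about 67%, or every replicate alone reaching that limit, limit read from the data, passing the limit was not always enough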;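 further: myotubes were challenged with 10 µM simvastatin during compound exposure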
# SIRT5 block = SIRT5 desuccinylase inhibitors, primary screen, biochemical, fluorescence imaging, single point, set 5 | AID 652115, 2013 | NAD-dependent protein deacylase sirtuin-5, mitochondrial (Homo sapiens), Q9NXA8 | inhibition, % at 15 µM | 330,000 compounds, 1.1% hits | Purified SirT5, succinyl-peptide AMC, trypsin-coupled fluorescence; in the data active means inhibition above about 15%
# Target sequence (Q9NXA8 whole entry, looked up): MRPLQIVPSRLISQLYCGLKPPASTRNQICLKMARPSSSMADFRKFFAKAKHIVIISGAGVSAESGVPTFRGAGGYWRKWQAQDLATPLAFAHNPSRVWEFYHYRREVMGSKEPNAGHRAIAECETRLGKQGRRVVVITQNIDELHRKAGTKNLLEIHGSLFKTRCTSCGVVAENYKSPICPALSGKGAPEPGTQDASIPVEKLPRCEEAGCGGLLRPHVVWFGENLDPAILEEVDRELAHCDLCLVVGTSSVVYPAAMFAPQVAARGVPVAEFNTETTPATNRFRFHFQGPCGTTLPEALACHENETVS
# FN deposit inh = inhibitors of fibronectin matrix deposition, primary screen, AH1F cells, Alexa488-fibronectin fluorescence, plate reader; inhibition, % at 12.6 µM; AH1F fibroblasts, overnight; 350,000 compounds, 0.086% hits;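 active means mean inhibition across replicates of 30% or more, regardless of how many single replicates reach that level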;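 further: positive control wells lacked labelled fibronectin entirely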
#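 Material: AH1F fibroblast monolayer depositing Alexa488-labelled fibronectin into matrix | Input: 10000 AH1F cells/well | Medium: DMEM plus 2% serum, read in PBS | Reagent: Alexa488-fibronectin, 24 nM final in well | Compound dosing: One dose per compound, pinned | Schedule: 1 h adhesion, overnight exposure | Measured by: Fluorescence at 485 nm excitation, 525 nm emission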
# The depositor's hits bear a star; / = no result given; ! = not confirmed by another sample.
SMILES,E-sel inducer,FGF22 binding,Ecoli rRNA inh,C2C12 statin,SIRT5 block,FN deposit inh
O=C(O)/C=C/c1ccc(OCc2cccc(F)c2)cc1,-2,/,-22*,-13,10,10
NC1=NC(=O)/C(=C/c2ccc(Br)cc2)S1,/,0,-2,11,3,-7
Cc1ccc(NC(=O)c2cc(Cl)nc3ccccc23)cc1,/,/,/,-4,/,/
C[C@@H]1CN([C@@H](C)CO)C(=O)c2cccc(NC(=O)c3ccc(-c4nccs4)cc3)c2O[C@@H]1CN(C)Cc1ccc(C(F)(F)F)cc1,-3,-1,-5,74*,26*,/
Cc1noc(C)c1NC(=O)N(C)C[C@@H]1Oc2ccc(NS(=O)(=O)c3ccc(Cl)cc3)cc2CC(=O)N([C@H](C)CO)C[C@H]1C,12,0,3,-52,-2,/
CCCNC(=O)c1ccc(N2CCC3(CC2)CC(c2cccc(Br)c2)=NO3)c(NC(=O)c2cccc(OC)c2)c1,-1,0,7,142*,10,4
C[C@@H]1CN([C@H](C)CO)S(=O)(=O)c2ccc(C#Cc3ccc(F)cc3)cc2O[C@H]1CN(C)C(=O)NC1CCCCC1,-4,0,-1,-45,18*,13
C[C@H]1CN(C)C(=O)c2cc(N(C)C)ccc2O[C@@H]1CN(C)S(C)(=O)=O,/,/,3,/,/,-5
O=C(C1CCCC1)N1CCCCN2[C@H](C1)[C@H](c1ccc(-c3ccncc3)cc1)[C@@H]2CO,/,0,/,/,-2,/
O=C(OCC(=O)N1CCc2ccccc21)c1nc(Cl)ccc1Cl,/,44*,-19,/,-6,-3
CCOC(=O)N1CCC(NCCNC(=O)c2ccco2)CC1,/,44*,12,-6,-2,-3
CS/C(=N\S(=O)(=O)c1cccs1)Nc1ccc(Cl)cc1,-3,0,-30*,/,-3,2
CC(=O)N1[C@@H]2c3ccc(-c4ccccc4)c(=O)n3C[C@H]1[C@H](CO)[C@H]2C(=O)NCC1CC1,0,0,-1,2,-37,/
Cc1noc(C)c1NC(=O)Nc1ccc2c(c1)CC(=O)N([C@H](C)CO)C[C@@H](C)[C@@H](CN(C)C(=O)Nc1ccccc1)O2,0,1,5,-9,-1,/
Cc1noc(C)c1NC(=O)N[C@H]1C=C[C@H](CC(=O)Nc2ccc(-c3ccccc3)cc2)O[C@H]1CO,0,0,-6,6,6,-10
Cn1cccc1Cc1nnc(SCC(=O)Nc2ccc3c(c2)OCO3)n1CCc1ccccc1,0,0,-8,14,/,5
COc1cccc(NC(=O)N(C)C[C@@H]2Oc3cc(C#Cc4ccc(F)cc4)ccc3S(=O)(=O)N([C@H](C)CO)C[C@@H]2C)c1,0,1,-4,-73,10,3
CC[C@H]1CC=CC[C@@H](C)Oc2ccccc2C(=O)N(C)[C@@H](C(C)C)C(=O)N1 (mixture of isomers),/,/,-2,/,/,-8
CCCNC(=O)[C@H]1[C@H](CO)[C@H]2Cn3c(ccc(/C=C/c4ccccc4)c3=O)[C@H]2N1CC,0,0,-6,27,-53,/
CC(=O)Nc1ccc(/C=N/NC(=O)CNC(=O)c2ccccc2)cc1,/,43*,7,20,-1,4
C[C@H](CO)N1C[C@H](C)[C@@H](CN(C)Cc2ccc(Oc3ccccc3)cc2)Oc2ccc(NC(=O)Nc3cccc4ccccc34)cc2CC1=O,/,0,2,74*,0,/
COc1ccc(Cl)cc1NS(=O)(=O)c1c(C)[nH]c(=O)[nH]c1=O,0,0,-5,87*,-3,6
C[C@@H]1CN([C@@H](C)CO)C(=O)c2cc(NS(=O)(=O)c3cn(C)cn3)ccc2O[C@H]1CN(C)Cc1ccc2c(c1)OCO2,/,0,0,-46,-18,/
O=C1C(Cl)=C(NCCc2ccccc2)C(=O)N1CCc1ccccc1,/,/,/,164*,/,-1
C[C@H](O)C#Cc1ccc2c(c1)O[C@H](CN(C)CC1CC1)[C@H](C)CN([C@H](C)CO)S2(=O)=O,0,/,-4,24,/,/
SMILES,E-sel inducer,FGF22 binding,Ecoli rRNA inh,C2C12 statin,SIRT5 block,FN deposit inh
CC(C)C[C@@H]1COc2cc(NC3CC3)ccc2S(=O)(=O)N1,2,0,9,/,-3,8
CCCNC(=O)C[C@H]1CC[C@H]2[C@@H](COc3ccc(NC(=O)c4ccno4)cc3C(=O)N2C)O1,0,0,4,-5,-2,-6
CCC1(C)Cc2c(sc3nc(SC)nc(NCCN(C)C)c23)CO1 (centres undefined),/,/,/,-6,/,2
c1ccc(OCCn2c(-c3ccco3)nc3ccccc32)cc1,/,0,-46*,22,-1,/
Cc1ccc(CNC(=O)CN2c3cccc4cccc(c34)S2(=O)=O)cc1,/,0,3,-1,6,-1
Cn1c(N)c(C(=O)COC(=O)C2CCCC2)c(=O)n(C)c1=O,/,43*,5,/,-2,8
Cc1ccc(C)c(SCC(=O)N(C)C2CCS(=O)(=O)C2)c1 (centres undefined),/,0,4,9,0,1
CC(=O)OC1CC2(C)C(C(C)=O)CCC2C2CCC3=CC(=O)CCC3(C)C12 (centres undefined),6,43*,-27,-10,/,2
Cc1noc(C)c1NC(=O)N[C@H]1CC[C@H](CCNC(=O)C2CC2)O[C@H]1CO,0,0,-1,-3,18*,-12
COc1ccc(S(=O)(=O)N(C)C[C@@H]2OCCCC[C@H](C)Oc3ccc(NS(=O)(=O)c4ccc(F)cc4)cc3C(=O)N([C@@H](C)CO)C[C@@H]2C)cc1,0,1,3,17,20*,1
CSCCC(C(=O)NCc1ccccc1)n1c(-c2ccc3c(c2)CCO3)nc2ccccc21 (centres undefined),0,0,-17*,/,/,1
COc1ccccc1-c1ccc2c(c1)O[C@@H](CN(C)C(=O)c1cccnc1)[C@@H](C)CN([C@@H](C)CO)S2(=O)=O,0,0,-1,2,-8,/
COc1ccccc1-c1ccc2c(c1)O[C@@H](CN(C)CC1CCOCC1)[C@H](C)CN([C@H](C)CO)S2(=O)=O,0,0,-9,-49,16*,-8
Cc1noc(C)c1NC(=O)N(C)C[C@H]1OCCCC[C@@H](C)Oc2ccc(NS(=O)(=O)c3c(C)noc3C)cc2C(=O)N([C@@H](C)CO)C[C@H]1C,0,0,5,16,-3,/
